Laboratory results reported in ChEMBL document CHEMBL1156026, “Design and synthesis of pyridazinone-based 5-HT(2C) agonists” (Bioorg Med Chem Lett, 2009).

Columns and labels:
[1] = target: T1, 5-hydroxytryptamine receptor 2C (Homo sapiens, UniProt P28335); experiment: (§1) Agonist activity at human recombinant 5HT2C receptor expressed in CHOK1 cells assessed as induction of calcium mobilization by FLIPR assay; format: functional, cell-based, CHO-K1
T1 sequence (P28335 whole entry): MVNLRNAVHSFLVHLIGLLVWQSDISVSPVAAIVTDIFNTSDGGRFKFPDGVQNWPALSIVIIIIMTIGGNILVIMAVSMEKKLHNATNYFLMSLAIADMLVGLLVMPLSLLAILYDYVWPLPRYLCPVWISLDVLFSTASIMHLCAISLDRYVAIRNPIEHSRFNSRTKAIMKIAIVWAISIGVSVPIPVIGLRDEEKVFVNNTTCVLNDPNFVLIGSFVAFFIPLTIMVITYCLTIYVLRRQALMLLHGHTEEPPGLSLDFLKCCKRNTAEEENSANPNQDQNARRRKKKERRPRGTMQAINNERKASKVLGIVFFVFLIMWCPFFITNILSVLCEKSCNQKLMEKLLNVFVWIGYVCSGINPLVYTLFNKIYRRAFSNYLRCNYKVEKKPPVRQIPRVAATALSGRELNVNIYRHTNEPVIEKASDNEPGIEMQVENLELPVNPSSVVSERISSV

[2] = target: 5-hydroxytryptamine receptor 2B (Homo sapiens, UniProt P41595); experiment: Agonist activity at human recombinant 5HT2B receptor expressed in Swiss mouse 3T3 cells assessed as induction of calcium mobilization by FLIPR assay; format: functional, cell-based; conditions: for Emax: NIH3T3
[3] = target: 5-hydroxytryptamine receptor 2A (Homo sapiens, UniProt P28223); experiment: Agonist activity at human recombinant 5HT2A receptor expressed in Swiss mouse 3T3 cells assessed as induction of calcium mobilization by FLIPR assay; format: functional, cell-based; conditions: for Emax: NIH3T3
[4] = target: T1, 5-hydroxytryptamine receptor 2C; experiment: Displacement of [3H]meselurgine from human recombinant 5HT2C receptor expressed in Swiss mouse 3T3 cells by SPA; format: cell-based
In short: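 Competition binding against [3H]-meselurgine at the human 5-HT2C receptor, read by scintillation proximity assay, using membrane preparations made from Swiss 3T3 cells expressing the recombinant receptor.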

[5] = target: T2, 5-hydroxytryptamine receptor 2C (Homo sapiens) (UniProt P28335); experiment: as §1; format: functional, cell-based; conditions: CHO-K1
T2 sequence (whole entry): T1 sequence (P28335 whole entry)

[6] = tested on: Canis familiaris; experiment: Plasma concentration in continuous iv dosed dog; format: ADME, organism-based, Canis lupus familiaris; conditions: in vivo
[7] = target: T3, B2 bradykinin receptor (Homo sapiens) (UniProt P30411); experiment: Binding affinity to human bradykinin B2 receptor
T3 sequence (whole entry): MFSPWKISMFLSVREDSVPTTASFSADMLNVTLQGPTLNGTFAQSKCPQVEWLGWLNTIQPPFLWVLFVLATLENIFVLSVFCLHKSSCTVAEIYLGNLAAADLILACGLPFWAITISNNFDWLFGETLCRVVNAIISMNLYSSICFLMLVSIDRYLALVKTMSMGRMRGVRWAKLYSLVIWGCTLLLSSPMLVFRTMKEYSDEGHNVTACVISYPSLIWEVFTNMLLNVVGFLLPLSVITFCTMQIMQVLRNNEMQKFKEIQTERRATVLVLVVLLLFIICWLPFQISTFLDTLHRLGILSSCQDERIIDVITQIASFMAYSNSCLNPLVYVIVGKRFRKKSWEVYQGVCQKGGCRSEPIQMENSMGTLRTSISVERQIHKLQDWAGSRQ

[8] = target: 5-hydroxytryptamine receptor 1B (Homo sapiens) (UniProt P28222); experiment: Binding affinity to human 5HT1B receptor
[9] = target: 5-hydroxytryptamine receptor 6 (Homo sapiens) (UniProt P50406); experiment: Binding affinity to human 5HT6 receptor
[10] = target: 5-hydroxytryptamine receptor 1D (Homo sapiens) (UniProt P28221); experiment: Binding affinity to human 5HT1D receptor
[11] = target: GABA-A receptor; agonist GABA site (Homo sapiens) (UniProt P14867+P47870+P28472+P48169+P34903+P18505+P47869+P31644+Q16445); experiment: Binding affinity to human GABAA receptor; format: protein-complex assay
[12] = tested on: Canis familiaris; experiment: Increase in urethral pressure in continuous iv dosed dog model of stress urinary incontinence; format: functional, Canis lupus familiaris, Urethra
[13] = Lipophilicity, log D at pH 7.4; format: physicochemical; conditions: buffer
[14] = Efflux ratio of permeability across MDCK cell membrane; format: ADME, cell-based, Canis lupus familiaris; conditions: dog
[15] = Metabolic stability in human liver microsomes; format: ADME, Microsome; conditions: read-out: Stability

5-hydroxytryptamine receptor 2B, sequence (P41595 whole entry): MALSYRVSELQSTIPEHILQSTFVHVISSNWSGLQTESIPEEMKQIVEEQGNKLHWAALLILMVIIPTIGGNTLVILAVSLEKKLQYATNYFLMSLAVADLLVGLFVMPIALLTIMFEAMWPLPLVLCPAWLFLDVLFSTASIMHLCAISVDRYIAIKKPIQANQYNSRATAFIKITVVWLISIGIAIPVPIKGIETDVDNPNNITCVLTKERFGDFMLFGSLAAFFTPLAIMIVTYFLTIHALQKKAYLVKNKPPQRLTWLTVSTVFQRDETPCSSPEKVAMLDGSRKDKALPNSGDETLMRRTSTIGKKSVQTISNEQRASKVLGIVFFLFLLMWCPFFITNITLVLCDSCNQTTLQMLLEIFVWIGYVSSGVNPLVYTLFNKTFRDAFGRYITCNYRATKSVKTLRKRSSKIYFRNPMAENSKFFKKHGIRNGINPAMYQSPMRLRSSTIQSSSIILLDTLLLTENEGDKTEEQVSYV
5-hydroxytryptamine receptor 2A, sequence (P28223 whole entry): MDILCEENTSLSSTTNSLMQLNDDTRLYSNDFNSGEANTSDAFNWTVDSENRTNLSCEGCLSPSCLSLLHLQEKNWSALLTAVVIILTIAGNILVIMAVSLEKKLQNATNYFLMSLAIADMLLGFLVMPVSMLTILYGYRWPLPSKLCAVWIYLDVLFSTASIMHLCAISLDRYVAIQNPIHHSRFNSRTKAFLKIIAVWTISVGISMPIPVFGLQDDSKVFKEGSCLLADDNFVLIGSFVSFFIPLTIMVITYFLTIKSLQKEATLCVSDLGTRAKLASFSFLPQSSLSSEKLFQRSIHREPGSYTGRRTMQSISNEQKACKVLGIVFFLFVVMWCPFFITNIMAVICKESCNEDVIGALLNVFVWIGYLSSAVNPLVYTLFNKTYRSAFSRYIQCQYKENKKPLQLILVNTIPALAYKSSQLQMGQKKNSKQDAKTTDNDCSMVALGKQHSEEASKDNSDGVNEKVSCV
5-hydroxytryptamine receptor 1D (Homo sapiens), sequence (P28221 whole entry): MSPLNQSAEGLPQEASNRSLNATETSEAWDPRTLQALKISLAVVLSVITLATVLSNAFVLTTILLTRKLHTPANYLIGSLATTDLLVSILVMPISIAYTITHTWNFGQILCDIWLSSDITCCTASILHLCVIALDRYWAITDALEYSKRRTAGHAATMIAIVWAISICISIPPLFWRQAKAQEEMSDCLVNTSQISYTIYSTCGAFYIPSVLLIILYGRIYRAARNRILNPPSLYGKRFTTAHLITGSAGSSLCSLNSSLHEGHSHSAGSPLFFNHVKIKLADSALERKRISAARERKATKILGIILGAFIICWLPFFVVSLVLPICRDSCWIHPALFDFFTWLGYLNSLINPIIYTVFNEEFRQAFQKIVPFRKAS
5-hydroxytryptamine receptor 1B (Homo sapiens), sequence (P28222 whole entry): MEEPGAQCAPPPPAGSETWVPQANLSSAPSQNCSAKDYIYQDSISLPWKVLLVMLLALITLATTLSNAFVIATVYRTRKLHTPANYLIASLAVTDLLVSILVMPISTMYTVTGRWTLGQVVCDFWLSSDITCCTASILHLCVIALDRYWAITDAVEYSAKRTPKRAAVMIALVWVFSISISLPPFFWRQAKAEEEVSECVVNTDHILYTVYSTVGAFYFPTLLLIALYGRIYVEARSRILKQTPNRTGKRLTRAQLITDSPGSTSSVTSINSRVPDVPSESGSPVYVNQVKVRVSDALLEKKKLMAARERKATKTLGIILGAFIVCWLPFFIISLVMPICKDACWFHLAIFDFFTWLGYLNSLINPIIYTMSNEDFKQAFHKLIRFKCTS
5-hydroxytryptamine receptor 6 (Homo sapiens), sequence (P50406 whole entry): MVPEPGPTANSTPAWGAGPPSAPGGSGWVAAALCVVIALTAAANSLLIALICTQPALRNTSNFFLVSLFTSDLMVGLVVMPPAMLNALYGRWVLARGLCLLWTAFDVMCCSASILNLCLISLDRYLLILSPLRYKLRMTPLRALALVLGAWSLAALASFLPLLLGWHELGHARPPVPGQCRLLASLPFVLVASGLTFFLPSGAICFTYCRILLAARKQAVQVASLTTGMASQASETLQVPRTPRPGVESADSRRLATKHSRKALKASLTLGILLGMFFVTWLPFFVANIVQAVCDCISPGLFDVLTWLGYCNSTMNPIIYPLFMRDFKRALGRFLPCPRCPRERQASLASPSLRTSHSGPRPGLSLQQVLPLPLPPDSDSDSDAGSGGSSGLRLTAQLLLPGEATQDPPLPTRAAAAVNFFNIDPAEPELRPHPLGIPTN

Cc1cc(N2CCNCC2)nn(CCOc2ccccc2Cl)c1=O
EC50 [1]: > 10000 nM

C[C@@H](COc1ccccc1Cl)n1nc(N2CCNCC2)ccc1=O
EC50 [2]: 506 nM | Emax [2]: 30% | EC50 [3]: 65 nM | Emax [3]: 69% | Ki [4]: 728 nM | EC50 [1]: 25 nM | Emax [5]: 77%

O=c1ccc(N2CCNCC2)nn1CCOc1cccc(Cl)c1
EC50 [1]: > 10000 nM

O=c1ccc(N2CCNCC2)nn1CCOc1ccccc1Br
EC50 [1]: 101 nM | Emax [5]: 34%

O=CC1CNCCN1c1ccc(=O)n(CCOc2ccccc2Cl)n1 (stereo not given)
EC50 [1]: > 9980 nM

C[C@H](Cn1nc(N2CCNCC2)ccc1=O)Oc1ccccc1Cl
EC50 [1]: 858 nM | Emax [5]: 53%

C[C@@H]1CNCCN1c1ccc(=O)n(CCOc2ccccc2C(F)(F)F)n1
concentration [6]: 52 nM | EC50 [2]: > 2610 nM | EC50 [3]: 41 nM | Emax [3]: 61% | Activity [7]: < 1000 nM | Activity [8]: < 1000 nM | Activity [9]: < 1000 nM | Ki [4]: 89 nM | EC50 [1]: 11 nM | Emax [5]: 51% | Activity [10]: < 1000 nM | Activity [11]: < 1000 nM | Activity [12]: >20%

N#Cc1ccccc1OCCn1nc(N2CCNCC2)ccc1=O
EC50 [1]: 114 nM | Emax [5]: 69%

C[C@@H]1CNCCN1c1ccc(=O)n(CCOc2ccccc2Cl)n1
logD [13]: 0.9 | EC50 [2]: > 10000 nM | EC50 [3]: 114 nM | Emax [3]: 42% | Ki [4]: 325 nM | efflux ratio [14]: 6 | EC50 [1]: 25 nM | Emax [5]: 51% | microsomal CLint [15]: 9.8 µL/min/mg

C[C@H]1CN(c2ccc(=O)n(CCOc3ccccc3Cl)n2)CCN1
EC50 [1]: > 10000 nM

Clc1ccccc1CCOc1cncc(N2CCNCC2)n1
logD [13]: 2.2 | EC50 [2]: 187 nM | Emax [2]: 42% | EC50 [3]: 308 nM | Emax [3]: 56% | efflux ratio [14]: 2 | EC50 [1]: 10 nM | Emax [5]: 69% | microsomal CLint [15]: 94 µL/min/mg

O=c1c2c(c(N3CCNCC3)nn1CCOc1ccccc1Cl)CCC2
EC50 [1]: > 10000 nM

O=c1ccc(N2CCNCC2)nn1CCOc1ccc(Cl)cc1
EC50 [1]: > 10000 nM

Cc1cc(=O)n(CCOc2ccccc2Cl)nc1N1CCNCC1
EC50 [1]: 510 nM | Emax [5]: 31%

C[C@H](COc1ccccc1Cl)n1nc(N2CCNCC2)ccc1=O
EC50 [1]: > 1920 nM | Emax [5]: 55%

C[C@@H](Cn1nc(N2CCNCC2)ccc1=O)Oc1ccccc1Cl
EC50 [1]: 360 nM | Emax [5]: 87%

O=c1ccc(N2CCNCC2)nn1CCOc1cccc(Cl)c1Cl
EC50 [1]: > 2130 nM

Cc1ccccc1OCCn1nc(N2CCNCC2)ccc1=O
EC50 [1]: > 4550 nM | Emax [5]: 36%

O=c1ccc(N2CCNCC2)nn1CCOc1ccccc1C(F)(F)F
EC50 [2]: > 10000 nM | EC50 [3]: 1090 nM | Emax [3]: 49% | Ki [4]: 424 nM | EC50 [1]: 47 nM | Emax [5]: 45%

C[C@H]1CNCCN1c1ccc(=O)n(CCOc2ccccc2Cl)n1
EC50 [1]: > 10000 nM

O=c1ccc(N2CCNCC2)nn1CCOc1ccccc1
EC50 [1]: > 10000 nM

COc1ccccc1OCCn1nc(N2CCNCC2)ccc1=O
EC50 [1]: > 10000 nM

Clc1cccc(N2CCNCC2)c1
Emax [3]: 58%

CC[C@@H]1CNCCN1c1ccc(=O)n(CCOc2ccccc2Cl)n1
EC50 [1]: 407 nM | Emax [5]: 41%

O=c1ccc(N2CCNCC2)nn1CCOc1ccccc1Cl
logD [13]: 0.6 | EC50 [2]: > 10000 nM | EC50 [3]: 254 nM | Emax [3]: 41% | Ki [4]: 1600 nM | efflux ratio [14]: 5 | EC50 [1]: 164 nM | Emax [5]: 58% | microsomal CLint [15]: < 7 µL/min/mg
